The record followed here is PMC2963662 (Neuropharmacology, 2010).

Common to all, as to experiment: two-electrode voltage clamp, Xenopus oocytes
Common to all, as to type: cell-based
A general note: Two-electrode voltage clamp holds a large cell at a set potential and records current.

Assay [1] concerns the target α2β3γ2 GABAA receptor (rat, oocytes) (Rattus norvegicus, UniProt P18508+P23576). The settings on record: read-out: α2. A digest of the protocol:
(§1)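 Oocytes from Xenopus laevis were injected with mRNA made from rat GABAA subunit cDNAs. Two-electrode voltage clamp was done at room temperature, holding at −60 mV, with electrodes filled with […]. Cells were perfused at 6 ml/min with Ringer (90 mM NaCl, 5 mM HEPES pH 7.4, 1 mM MgCl2, KCl, CaCl2). Drug in 0.1% DMSO final was pre-applied for 30 sec, then co-applied with GABA until peak, with washes of up to 15 min.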

Assay [2] has as its target α5β3γ2 GABAA receptor (rat, oocytes) (Rattus norvegicus, UniProt P18508+P19969). The conditions noted are these: read-out: α5. A digest of the protocol: as §1
Assay [3] deals with α1β3γ2 GABAA receptor (rat, oocytes) (Rattus norvegicus, UniProt P18508+P62813). The conditions noted are these: read-out: α1. A digest of the protocol: as §1
Sequence of α1β3γ2 GABAA receptor (rat, oocytes) (P62813 28-455): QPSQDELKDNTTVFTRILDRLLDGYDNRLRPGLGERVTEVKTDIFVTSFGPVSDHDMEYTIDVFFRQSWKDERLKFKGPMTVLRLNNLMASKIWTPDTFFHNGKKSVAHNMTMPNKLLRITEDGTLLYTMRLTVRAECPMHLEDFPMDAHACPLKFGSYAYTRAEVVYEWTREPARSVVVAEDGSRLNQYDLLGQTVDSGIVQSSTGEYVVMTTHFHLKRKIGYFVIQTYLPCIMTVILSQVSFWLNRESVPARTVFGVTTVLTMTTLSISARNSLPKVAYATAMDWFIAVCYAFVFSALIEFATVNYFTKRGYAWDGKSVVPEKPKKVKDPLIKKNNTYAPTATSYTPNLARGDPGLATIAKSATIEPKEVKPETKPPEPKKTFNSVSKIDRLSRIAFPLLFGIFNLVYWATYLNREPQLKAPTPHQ
Sequence of α1β3γ2 GABAA receptor (rat, oocytes) (P18508 39-466): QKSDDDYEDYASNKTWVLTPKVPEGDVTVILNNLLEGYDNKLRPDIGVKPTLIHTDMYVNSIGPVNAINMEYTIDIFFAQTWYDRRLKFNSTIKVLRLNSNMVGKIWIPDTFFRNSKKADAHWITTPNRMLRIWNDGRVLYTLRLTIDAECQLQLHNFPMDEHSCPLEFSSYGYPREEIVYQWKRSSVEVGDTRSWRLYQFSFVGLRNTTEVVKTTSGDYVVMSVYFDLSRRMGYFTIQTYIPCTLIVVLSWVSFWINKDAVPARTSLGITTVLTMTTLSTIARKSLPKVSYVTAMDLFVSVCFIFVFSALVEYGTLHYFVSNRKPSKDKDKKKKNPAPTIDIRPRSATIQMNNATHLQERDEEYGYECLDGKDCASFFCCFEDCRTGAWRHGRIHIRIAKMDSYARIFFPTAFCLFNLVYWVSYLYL
Sequence of α1β3γ2 GABAA receptor (rat, oocytes) (P63079 26-473 partner): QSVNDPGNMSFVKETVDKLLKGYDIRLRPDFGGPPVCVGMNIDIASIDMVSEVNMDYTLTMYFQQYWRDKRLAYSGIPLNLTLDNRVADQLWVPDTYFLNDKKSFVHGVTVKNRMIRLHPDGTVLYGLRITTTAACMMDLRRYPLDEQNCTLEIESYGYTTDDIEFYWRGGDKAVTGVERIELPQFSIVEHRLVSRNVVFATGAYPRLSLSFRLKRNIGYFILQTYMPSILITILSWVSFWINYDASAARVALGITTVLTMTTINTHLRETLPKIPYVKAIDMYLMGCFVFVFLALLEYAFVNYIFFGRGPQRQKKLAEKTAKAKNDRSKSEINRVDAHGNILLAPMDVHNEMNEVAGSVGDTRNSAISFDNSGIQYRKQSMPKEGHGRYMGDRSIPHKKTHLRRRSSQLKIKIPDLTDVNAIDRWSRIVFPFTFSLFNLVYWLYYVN
The target in assay [4] is α3β3γ2 GABAA receptor (rat, oocytes) (Rattus norvegicus, UniProt P18508+P20236). The settings on record: read-out: α3. The method in brief:
as §1

Sequence of α5β3γ2 GABAA receptor (rat, oocytes) (P19969 26-464): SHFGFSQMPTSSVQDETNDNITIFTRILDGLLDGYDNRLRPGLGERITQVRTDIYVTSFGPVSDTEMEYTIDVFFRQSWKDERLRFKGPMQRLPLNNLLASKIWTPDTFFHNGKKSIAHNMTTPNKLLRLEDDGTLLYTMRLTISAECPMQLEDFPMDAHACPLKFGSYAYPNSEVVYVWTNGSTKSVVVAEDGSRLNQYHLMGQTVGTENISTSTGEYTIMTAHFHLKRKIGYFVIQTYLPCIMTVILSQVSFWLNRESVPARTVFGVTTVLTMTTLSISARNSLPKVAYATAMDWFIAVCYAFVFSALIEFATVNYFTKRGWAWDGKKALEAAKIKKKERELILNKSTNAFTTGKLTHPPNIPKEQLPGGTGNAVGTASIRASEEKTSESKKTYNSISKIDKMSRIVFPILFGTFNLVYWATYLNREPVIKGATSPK
Sequence of α5β3γ2 GABAA receptor (rat, oocytes) (P18508 39-466): as the sequence (P18508 39-466) above
Sequence of α5β3γ2 GABAA receptor (rat, oocytes) (P63079 26-473 partner): as the sequence (P63079 26-473 partner) above
Sequence of α2β3γ2 GABAA receptor (rat, oocytes) (P23576 29-451): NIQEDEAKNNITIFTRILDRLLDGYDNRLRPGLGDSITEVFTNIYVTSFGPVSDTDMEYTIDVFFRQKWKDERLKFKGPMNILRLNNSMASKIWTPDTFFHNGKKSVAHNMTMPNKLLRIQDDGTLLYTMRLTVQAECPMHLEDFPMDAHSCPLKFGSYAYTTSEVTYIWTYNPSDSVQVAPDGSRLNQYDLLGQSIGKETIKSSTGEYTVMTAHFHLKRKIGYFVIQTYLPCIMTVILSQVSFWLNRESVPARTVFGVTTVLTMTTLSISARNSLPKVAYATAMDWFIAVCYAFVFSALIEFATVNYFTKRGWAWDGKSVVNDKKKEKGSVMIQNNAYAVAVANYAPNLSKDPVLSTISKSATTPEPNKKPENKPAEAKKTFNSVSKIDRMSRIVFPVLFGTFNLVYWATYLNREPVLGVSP
Sequence of α2β3γ2 GABAA receptor (rat, oocytes) (P18508 39-466): as the sequence (P18508 39-466) above
Sequence of α2β3γ2 GABAA receptor (rat, oocytes) (P63079 26-473 partner): as the sequence (P63079 26-473 partner) above
Sequence of α3β3γ2 GABAA receptor (rat, oocytes) (P20236 29-493): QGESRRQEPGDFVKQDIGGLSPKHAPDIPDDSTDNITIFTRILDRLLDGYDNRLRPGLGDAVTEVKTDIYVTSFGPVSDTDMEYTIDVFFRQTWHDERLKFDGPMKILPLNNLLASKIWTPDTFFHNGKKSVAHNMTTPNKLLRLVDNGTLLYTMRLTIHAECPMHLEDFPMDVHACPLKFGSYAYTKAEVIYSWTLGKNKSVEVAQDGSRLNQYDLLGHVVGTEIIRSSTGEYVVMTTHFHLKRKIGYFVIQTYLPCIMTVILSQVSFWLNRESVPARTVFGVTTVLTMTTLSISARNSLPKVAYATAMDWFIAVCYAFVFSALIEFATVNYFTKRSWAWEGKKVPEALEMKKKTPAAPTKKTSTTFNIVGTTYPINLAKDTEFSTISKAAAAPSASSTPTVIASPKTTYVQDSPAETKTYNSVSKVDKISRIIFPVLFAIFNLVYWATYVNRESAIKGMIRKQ
Sequence of α3β3γ2 GABAA receptor (rat, oocytes) (P18508 39-466): as the sequence (P18508 39-466) above
Sequence of α3β3γ2 GABAA receptor (rat, oocytes) (P63079 26-473 partner): as the sequence (P63079 26-473 partner) above

With `CN1C(=O)CN=C(c2ccccc2)c2cc(Cl)ccc21` [Diazepam], the activity at 1 µM in assay [1] is 536%; in assay [2], 342%; in assay [3] it was 314%; in assay [4], 752%.

Turning to `C#Cc1ccc2c(c1)C(c1ccccc1F)=N[C@@H](C)c1c(C(=O)OCC)ncn1-2` [SH-053-2'F-S-CH3, (S)-8-ethynyl-6-(2-fluoro-phenyl)-4-methyl-4H-2,5,10b-triaza-benzo[e]azulene-3-carboxylic acid ethyl ester], the activity at 1 µM in assay [2] amounted to 389%.
